One may read the pKd as the Kd on a negative log10 scale, so that one unit is a factor of ten.

Numbering of substitutions follows the chain as printed. pKd: −log10 of the molar value. Active and inactive are the calls of the source. The rule behind the calls is not given here.

This passage reports Activity, Kd and inhibition results from ChEMBL document CHEMBL4017530, “Mind the Metal: A Fragment Library-Derived Zinc Impurity Binds the E2 Ubiquitin-Conjugating Enzyme Ube2T and Induces Structural Rearrangements” (J Med Chem, 2017).

The target in assay [1] is T1, Ubiquitin-conjugating enzyme E2 T (Homo sapiens) (UniProt Q9NPD8).
T1 sequence (whole entry): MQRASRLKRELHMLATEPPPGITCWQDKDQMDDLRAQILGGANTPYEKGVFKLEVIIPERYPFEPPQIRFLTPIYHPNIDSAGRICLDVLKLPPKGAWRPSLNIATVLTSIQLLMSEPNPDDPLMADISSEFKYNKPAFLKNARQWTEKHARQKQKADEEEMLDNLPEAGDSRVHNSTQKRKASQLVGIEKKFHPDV
Put plainly: Reversible binding affinity to human 15N-labelled C-terminal flexible tail lacking Ube2T (1 to 154 residues) at 100 to 500 uM measured after overnight dialysis by NMR spectrocopy. An outline of the steps:
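HSQC on 50 μM 15N-Ube2T ΔC with compound at 100, 300 and 500 μM. Compound was then removed by overnight dialysis in 50 mM potassium phosphate pH 6.8, 85 mM NaCl, 1 mM DTT. HSQC recorded again and compared with the apo peak positions.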

The subject of assay [2] is T2, Ubiquitin-conjugating enzyme E2 T (Homo sapiens), Q9NPD8 [C86K,K91R,K95R].
T2 sequence (whole entry): T1 sequence (whole entry) with C86K, K91R, K95R
Put plainly: Binding affinity to N-terminally 6xHis-Smt3 tagged human Ube2T C86K/K91R/K95R mutant expressed in Escherichia coli in presence of EDTA by ITC method. An outline of the steps:
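ITC at 25 °C with stirring at 750 rpm, protein approx. 50 μM. Buffer was 100 mM Tris pH 8.0, 100 mM NaCl, 0.5 mM TCEP, plus 2 mM EDTA. Heat of dilution corrected by titrant-into-buffer control. Repeated at least twice.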
On the technique in general: Isothermal titration calorimetry measures the heat released or taken up as one component is titrated into another.

Assay [3] shares this test system. Put plainly: Binding affinity to N-terminally 6xHis-Smt3 tagged human Ube2T C86K/K91R/K95R mutant expressed in Escherichia coli by DSF method. An outline of the steps: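 Compound ranged from 5 μM to 5 mM. Samples heated from 25 to 95 °C at 1 °C/min with fluorescence read at each step. Melting temperature shift was the read-out.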
In assay [4] the target is T3, Ubiquitin-conjugating enzyme E2 T (Homo sapiens, UniProt Q9NPD8, C86K/K91R/K95R). Put plainly: Binding affinity to N-terminally 6xHis-Smt3 tagged human Ube2T C86K/K91R/K95R mutant expressed in Escherichia coli by ITC method. An outline of the steps:
(§1)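 Titrations at 25 °C with stirring at 750 rpm in 100 mM Tris pH 8.0, 100 mM NaCl, 0.5 mM TCEP. Protein at approximately 50 μM. Titrant-into-buffer control used to correct for heat of dilution. Each titration repeated at least twice.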

Assay [5] addresses T3, Ubiquitin-conjugating enzyme E2 T. Put plainly: (§2) Binding affinity to N-terminally 6xHis-Smt3 tagged FANCL RING fused human Ube2T C86K/K91R/K95R mutant expressed in Escherichia coli by ITC method. An outline of the steps:
as §1

Assay [6] concerns the target T1, Ubiquitin-conjugating enzyme E2 T (Homo sapiens). Put plainly: Binding affinity to human 15N-labelled C-terminal flexible tail lacking Ube2T (1 to 154 residues) (unknown origin) at 500 uM by NMR spectrocopy. Put shortly:
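[1H-15N]-HSQC spectra recorded on 50 μM 15N-Ube2T ΔC (residues 1-154) with compound added at 100, 300 and 500 μM. Read-out was weakening or loss of resonance peaks compared with the apo spectrum.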

The test system of assay [7] is T2, Ubiquitin-conjugating enzyme E2 T (Homo sapiens), Q9NPD8 [C86K,K91R,K95R]. Put plainly: Binding affinity to N-terminally 6xHis-Smt3 tagged Ub fused human Ube2T C86K/K91R/K95R mutant expressed in Escherichia coli at 1.5 mM by ITC method. An outline of the steps: as §1
Assay [8] shares this test system. Put plainly: Binding affinity to biotin labeled Ube2T C86K/K91R/K95R mutant (unknown origin) assessed as association and dissociation response at 2 uM by biolayer interferometry analysis. Put shortly:
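Bio-layer interferometry with compound at a lowest tested concentration of 2 μM. Association and dissociation responses were recorded.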
(Biolayer interferometry detects binding as a change in optical thickness at a sensor tip.)

For assay [9], the target named is Ubiquitin-like modifier-activating enzyme 1 (Homo sapiens) (UniProt P22314). Put plainly: Inhibition of recombinant human E1 charging with ubiquitin at 20 to 100 uM after 10 mins in presence of ATP by coomassie staining based SDS PAGE analysis.
Sequence of Ubiquitin-like modifier-activating enzyme 1 (Homo sapiens) (P22314 whole entry, looked up): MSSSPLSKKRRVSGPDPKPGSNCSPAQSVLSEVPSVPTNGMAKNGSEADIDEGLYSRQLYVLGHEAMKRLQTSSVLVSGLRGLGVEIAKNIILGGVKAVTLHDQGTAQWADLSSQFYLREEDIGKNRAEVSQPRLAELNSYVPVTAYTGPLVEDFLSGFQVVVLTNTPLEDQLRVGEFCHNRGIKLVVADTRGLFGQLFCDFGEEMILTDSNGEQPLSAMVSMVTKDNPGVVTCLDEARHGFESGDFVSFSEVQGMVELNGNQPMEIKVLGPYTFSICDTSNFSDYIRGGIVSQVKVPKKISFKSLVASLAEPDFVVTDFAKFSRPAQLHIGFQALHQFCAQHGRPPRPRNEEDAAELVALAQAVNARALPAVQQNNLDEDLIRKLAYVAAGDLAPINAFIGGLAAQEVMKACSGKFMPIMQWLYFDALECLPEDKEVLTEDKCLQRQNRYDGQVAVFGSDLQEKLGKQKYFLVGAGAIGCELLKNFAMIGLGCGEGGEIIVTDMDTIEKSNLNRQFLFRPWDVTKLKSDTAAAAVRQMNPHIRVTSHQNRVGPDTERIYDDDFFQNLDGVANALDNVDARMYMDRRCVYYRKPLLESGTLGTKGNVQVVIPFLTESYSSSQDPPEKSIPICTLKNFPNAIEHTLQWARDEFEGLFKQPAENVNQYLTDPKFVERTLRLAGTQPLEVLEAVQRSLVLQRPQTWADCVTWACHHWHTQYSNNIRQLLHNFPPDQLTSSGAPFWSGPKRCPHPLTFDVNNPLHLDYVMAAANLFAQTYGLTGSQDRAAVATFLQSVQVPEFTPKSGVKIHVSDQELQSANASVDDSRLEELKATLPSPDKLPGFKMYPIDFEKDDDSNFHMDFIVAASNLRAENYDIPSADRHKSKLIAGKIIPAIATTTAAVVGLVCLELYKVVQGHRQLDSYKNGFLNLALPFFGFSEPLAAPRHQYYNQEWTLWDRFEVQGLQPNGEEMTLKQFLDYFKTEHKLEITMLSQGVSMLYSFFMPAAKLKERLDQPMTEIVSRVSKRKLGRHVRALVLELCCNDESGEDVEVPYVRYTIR
Assay [10] concerns T2, Ubiquitin-conjugating enzyme E2 T (Homo sapiens), Q9NPD8 [C86K,K91R,K95R]. The description is as §2. Put shortly: as §1

T3 sequence (Q9NPD8 whole entry C86K/K91R/K95R): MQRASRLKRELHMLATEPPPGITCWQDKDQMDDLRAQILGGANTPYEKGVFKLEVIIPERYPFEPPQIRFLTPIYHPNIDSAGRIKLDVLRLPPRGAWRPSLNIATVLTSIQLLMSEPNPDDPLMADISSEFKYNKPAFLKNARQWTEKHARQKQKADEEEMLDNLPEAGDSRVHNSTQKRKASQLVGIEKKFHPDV

In the case of `Cc1cc(C)n(-c2ccc(C(=N)N)cn2)n1`, the outcome in assay [1], in assay [6] and in assay [8] was Active. The outcome in [2] and in assay [7] was inactive. Also, in assay [3], the Activity result was “Dose-dependent effect”. The figures for the pKd in assay [4] and in assay [5] were 4.75 and 4.67, respectively. The inhibition entry in assay [9] is “inactive”.
As for `CC1CCCN1c1ccc(C(=N)N)cn1` (stereo not drawn), the outcome in assay [3] and in [10] was inactive.
With `CC1CCN(c2ccc(C(=N)N)cn2)C1` (stereo not drawn), the result in assay [3] and in [10] was inactive.
For `N=C(N)c1ccc(N2CCCCC2)nc1`, the outcome in [3] and in assay [10] was inactive.
The compound `[Cl-].[Cl-].[Zn+2]` [ZINC CHLORIDE] gave a pKd in assay [4] of 4.80.
With `N=C(N)c1ccc(N2CCCC2)nc1`, in [3], the Activity entry is “Dose-dependent effect”.
Still for that read-out and setting: to `N=C(N)c1ccc(-n2cccn2)nc1` belongs “Dose-dependent effect”.
